Measured values taken from ChEMBL document CHEMBL2375340, “Cytotoxic bisbenzylisoquinoline alkaloids from Stephania epigaea” (J Nat Prod, 2013).

Experiments:
Format in all cases: functional, cell-based
A549 = assay: Cytotoxicity against human A549 cells after 48 hrs by MTS assay; settings: A549, 48 h
Summary of the method: (§1)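 Cells kept in RPMI 1640 with 10% FBS and 100 U/mL penicillin/streptomycin, 37 °C, 5% CO2. Seeded at 5 × 10^3/well with test samples at various concentrations for 48 h. MTS (5 mg/mL in PBS) added, 4 h more. Medium partly replaced by 20% SDS overnight to dissolve formazan. Absorbance read at 570 nm. IC50 calculated by Reed and Muench method. Cisplatin served as positive control.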

[1] = Cytotoxicity against human ECA109 cells after 48 hrs by MTT assay; settings: ECa-109, 48 h
Summary of the method: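 Cells grown in RPMI 1640 with 10% FBS and 100 U/mL penicillin/streptomycin, humidified 5% CO2, 37 °C. Plated 5 × 10^3/well, exposed to test samples at various concentrations for 48 h. MTT then added in place of MTS, 4 h further. Formazan dissolved overnight in 20% SDS, A570 measured. IC50 by Reed and Muench method. Tanespimycin (17AAG) was the positive control.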

SMMC-7721 = assay: Cytotoxicity against human SMMC7721 cells after 48 hrs by MTS assay; settings: SMMC-7721, 48 h; summary of the method: as §1
SW480 = assay: Cytotoxicity against human SW480 cells after 48 hrs by MTS assay; settings: SW480, 48 h; summary of the method: as §1
HL-60 = assay: Cytotoxicity against human HL60 cells after 48 hrs by MTS assay; settings: HL-60, 48 h; summary of the method: as §1
MCF7 = assay: Cytotoxicity against human MCF7 cells after 48 hrs by MTS assay; settings: MCF7, 48 h; summary of the method: as §1

SMILES	IC50 (A549)	IC50 [1]	IC50 (SMMC-7721)	IC50 (SW480)	IC50 (HL-60)	IC50 (MCF7)
COc1ccc2cc1Oc1ccc(cc1)C[C@H]1c3c(cc4c(c3Oc3cc5c(cc3OC)CCN=C5C2)OCO4)CC[N@@+]1(C)[O-]	> 10 µM	10 µM	> 10 µM	> 10 µM	> 10 µM	> 10 µM
COc1ccc2cc1Oc1ccc(cc1)C[C@H]1c3c(cc4c(c3Oc3cc5c(cc3OC)CCN[C@@H]5C2)OCO4)CCN1C	3.7 µM	3.2 µM	4.8 µM	3.7 µM	2.8 µM	2.3 µM
COc1ccc2cc1Oc1ccc(cc1)C[C@H]1c3c(cc4c(c3Oc3cc5c(cc3OC)CCN(C)[C@@H]5C2)OCO4)CCN1C [CEPHARANTHINE]	5 µM	> 10 µM	9.9 µM	4.7 µM	9.2 µM	2.9 µM
COc1ccc2cc1Oc1ccc(cc1)C[C@H]1c3cc(c(OC)cc3CCN1C)Oc1c(O)c(OC)cc3c1[C@H](C2)N(C)CC3 [FANGCHINOLINE]	> 10 µM	> 10 µM	> 10 µM	> 10 µM	> 10 µM	5 µM
COc1ccc2cc1Oc1ccc(cc1)C[C@H]1c3c(cc(OC)c(O)c3Oc3cc4c(cc3OC)CCN(C)[C@@H]4C2)CCN1C [HOMOAROMOLINE]	> 10 µM	> 10 µM	> 10 µM	> 10 µM	> 10 µM	9.5 µM
C=CCNC1=C2C[C@@H](C)C[C@H](OC)[C@H](O)[C@@H](C)/C=C(\C)[C@H](OC(N)=O)[C@@H](OC)/C=C\C=C(/C)C(=O)NC(=CC1=O)C2=O [TANESPIMYCIN]	–	1.1 µM	–	–	–	–
